Test results published in ChEMBL document CHEMBL3414498, “Design and synthesis of 3-(3-((9H-carbazol-4-yl)oxy)-2-hydroxypropyl)-2-phenylquinazolin-4(3H)-one derivatives to induce ACE inhibitory activity” (Eur J Med Chem, 2015).
The source made the active and inactive calls. No cut-off for these calls is given here.

Key:
[1] = biological target: Angiotensin-converting enzyme (Homo sapiens) (UniProt P12821); assay: Inhibition of ACE (unknown origin) at 1 uM using synthetic peptide hippuryl-histidyl-leucine substrate by high-throughput colorimetric screening method
Sequence of Angiotensin-converting enzyme (Homo sapiens) (P12821 whole entry): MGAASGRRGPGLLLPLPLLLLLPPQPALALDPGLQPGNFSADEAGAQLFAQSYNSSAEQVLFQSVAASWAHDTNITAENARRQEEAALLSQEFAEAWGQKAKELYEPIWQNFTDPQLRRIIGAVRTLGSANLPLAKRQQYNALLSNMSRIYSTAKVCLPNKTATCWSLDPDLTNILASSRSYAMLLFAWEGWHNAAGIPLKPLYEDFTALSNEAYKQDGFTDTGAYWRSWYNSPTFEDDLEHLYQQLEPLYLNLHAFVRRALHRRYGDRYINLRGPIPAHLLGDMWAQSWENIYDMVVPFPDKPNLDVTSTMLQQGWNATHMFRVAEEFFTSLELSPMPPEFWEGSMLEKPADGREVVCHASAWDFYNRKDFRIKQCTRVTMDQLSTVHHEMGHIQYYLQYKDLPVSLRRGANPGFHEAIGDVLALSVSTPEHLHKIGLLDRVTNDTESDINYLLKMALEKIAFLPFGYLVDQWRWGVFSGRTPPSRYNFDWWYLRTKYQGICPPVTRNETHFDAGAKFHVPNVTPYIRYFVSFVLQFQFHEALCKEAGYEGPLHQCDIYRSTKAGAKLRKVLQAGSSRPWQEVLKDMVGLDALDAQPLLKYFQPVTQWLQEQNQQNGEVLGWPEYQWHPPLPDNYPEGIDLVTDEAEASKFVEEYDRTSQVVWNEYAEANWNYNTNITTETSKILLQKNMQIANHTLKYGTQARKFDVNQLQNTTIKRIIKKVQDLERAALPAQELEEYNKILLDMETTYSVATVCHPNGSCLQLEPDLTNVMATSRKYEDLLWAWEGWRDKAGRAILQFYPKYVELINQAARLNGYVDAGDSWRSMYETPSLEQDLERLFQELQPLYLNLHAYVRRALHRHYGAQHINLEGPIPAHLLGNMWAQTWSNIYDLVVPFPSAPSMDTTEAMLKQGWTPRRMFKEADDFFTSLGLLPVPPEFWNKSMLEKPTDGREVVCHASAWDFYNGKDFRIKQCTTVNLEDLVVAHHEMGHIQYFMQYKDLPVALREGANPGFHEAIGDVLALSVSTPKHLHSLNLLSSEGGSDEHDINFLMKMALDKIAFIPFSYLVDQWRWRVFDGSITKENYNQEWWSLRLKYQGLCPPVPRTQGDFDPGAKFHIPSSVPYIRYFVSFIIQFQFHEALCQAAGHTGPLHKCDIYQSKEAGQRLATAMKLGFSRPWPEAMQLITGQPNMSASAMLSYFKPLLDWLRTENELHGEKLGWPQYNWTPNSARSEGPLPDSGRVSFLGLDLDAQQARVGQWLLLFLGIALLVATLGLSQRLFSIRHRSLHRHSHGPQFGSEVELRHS
Summary of the method: (§1)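 ACE activity was followed by the release of hippuric acid from the substrate hippuryl-histidyl-leucine. The released hippuric acid was converted to a yellow product with pyridine and benzene sulfonyl chloride, and the colour was read colorimetrically as absorbance. Each condition was run in triplicate and averaged, with lisinopril as the reference standard.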

[2] = biological target: Angiotensin-converting enzyme (Homo sapiens) (UniProt P12821); assay: Inhibition of ACE (unknown origin) at 1 uM using synthetic peptide hippuryl-histidyl-leucine substrate by high-throughput colorimetric screening method relative to lisinopril
[3] = biological target: Angiotensin-converting enzyme (Homo sapiens) (UniProt P12821); assay: Inhibition of ACE (unknown origin) at 0.5 uM to 10 uM uM using synthetic peptide hippuryl-histidyl-leucine substrate by high-throughput colorimetric screening method; summary of the method: as §1

inhibition [1] [%]	inhibition [2] [%]	inhibition [3]	Structure (SMILES)
17			O=c1c2ccccc2nc(-c2ccc([N+](=O)[O-])cc2)n1CC(O)COc1cccc2[nH]c3ccccc3c12 (stereo not drawn)
> 75	100	Active	Cc1ccc(-c2nc3ccccc3c(=O)n2CC(O)COc2cccc3[nH]c4ccccc4c23)cc1 (stereo not drawn)
17			O=c1c2ccccc2nc(-c2ccc(F)cc2)n1CC(O)COc1cccc2[nH]c3ccccc3c12 (stereo not drawn)

The remaining lines, values behind:

Structure (SMILES)	inhibition [1] [%]	inhibition [2] [%]	inhibition [3]
Cc1nc2ccccc2c(=O)n1CC(O)COc1cccc2[nH]c3ccccc3c12 (stereo not drawn)	17		
O=c1c2ccccc2nc(C(F)(F)F)n1CC(O)COc1cccc2[nH]c3ccccc3c12 (stereo not drawn)	> 75	82.9	Active
O=c1c2ccccc2nc(-c2ccc(Cl)cc2Cl)n1CC(O)COc1cccc2[nH]c3ccccc3c12 (stereo not drawn)	17		
O=c1c2ccccc2nc(-c2ccccc2)n1CC(O)COc1cccc2[nH]c3ccccc3c12 (stereo not drawn)	> 75	100	Active
